Test results: ChEMBL document CHEMBL1138568, “Design and synthesis of 5-alkoxy-[1,2,4]triazolo[4,3-a]quinoline derivatives with anticonvulsant activity” (Eur J Med Chem, 2009); call rule not given here

What was measured:
Mus musculus [1] = species: Mus musculus; test: Protective index, ratio of TD50 for neurotoxicity in C57B/6 mouse to ED50 for anticonvulsant activity in C57B/6 mouse; format: functional
Method in brief: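 Protective index computed as TD50 (rotarod, 30 min after ip dosing in polyethylene glycol-400) divided by ED50 in the maximal electroshock test at 30 min, both values from dose-response plots analysed with the NINDS program.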

Mus musculus [2] = test: Anticonvulsant activity in ip dosed C57B/6 mouse assessed as protection against maximal electroshock-induced seizure after 30 mins; format: functional; conditions: C57B/6, ip, 0.5 h
[3] = Neurotoxicity in ip dosed C57B/6 mouse after 30 mins by rotarod test; format: toxicity, organism-based; conditions: in vivo
Method in brief: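 Rotarod: 30 min after ip compound in polyethylene glycol-400, mice were placed on a 1-inch knurled plastic rod turning at 6 rpm for 1 min. Neurotoxicity was scored as failure to keep balance in each of three trials.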

Mus musculus [4] = test: Anticonvulsant activity in ip dosed C57B/6 mouse assessed as protection against pentylenetetrazole-induced clonic seizure administered 30 mins before pentylenetetrazole challenge measured after 30 mins; format: ADME, organism-based; conditions: C57B/6, ip, 0.5 h
Method in brief: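 Pentylenetetrazole 85 mg/kg sc, a dose set by dose-percent effect curve to give clonic seizures in 100% of mice, injected 30 min after ip compound in polyethylene glycol-400.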

Mus musculus [5] = test: Anticonvulsant activity in ip dosed C57B/6 mouse assessed as protection against thiosemicarbazide-induced tonic seizure administered 30 mins before thiosemicarbazide challenge measured after 1 hrs; format: ADME, organism-based; conditions: C57B/6, ip
Mus musculus [6] = test: Anticonvulsant activity in ip dosed C57B/6 mouse assessed as protection against 3-mercaptopropionic acid-induced tonic seizure administered 30 mins before 3-mercaptopropionic acid challenge measured after 1 hrs; format: ADME, organism-based; conditions: C57B/6, ip
Method in brief: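 Test compound given ip in polyethylene glycol-400; 30 min later 3-mercaptopropionic acid 40 mg/kg in saline injected sc. ED50 taken as the dose preventing tonic convulsions in 50% of treated mice.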

Mus musculus [7] = test: Anticonvulsant activity in C57B/6 mouse assessed as protection against strychnine-induced tonic seizure at 300 mg/kg, ip administered 30 mins before strychnine challenge measured after 30 mins; format: ADME, organism-based; set-up: dose 300 mg/kg, route intraperitoneal; conditions: in vivo, 0.5 h
Method in brief: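 Mice given test compound ip in polyethylene glycol-400; 30 min later strychnine chlorhydrate in saline (1.2 mg/mL, 1 mL/kg) injected sc, a dose set by dose-percent effect curve to convulse 100% of animals. Mice held in individual cages and observed 30 min for convulsions.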

Mus musculus [8] = test: Anticonvulsant activity in ip dosed C57B/6 mouse assessed as protection against isoniazid-induced tonic seizure administered 30 mins before isoniazide challenge measured after 1 hrs; format: ADME, organism-based; conditions: C57B/6, ip

## CCCOc1cc2nncn2c2ccccc12
Mus musculus [1]
  Ratio TD50/ED50: 1.4
Mus musculus [2]
  ED50: 65.7 mg/kg
[3]
  TD50 at 0.5 h: 94.7 mg/kg

## Fc1cccc(COc2cc3nncn3c3ccccc23)c1
Mus musculus [2]
  ED50: > 100 mg/kg

## CCCCOc1cc2nncn2c2ccccc12
Mus musculus [1]
  Ratio TD50/ED50: 1.5
Mus musculus [2]
  ED50: 36.7 mg/kg
[3]
  TD50 at 0.5 h: 54.8 mg/kg

## CCCCCCCCOc1cc2nncn2c2ccccc12
Mus musculus [2]
  ED50: > 100 mg/kg

## Clc1ccc(COc2cc3nncn3c3ccccc23)c(Cl)c1
Mus musculus [2]
  ED50: > 100 mg/kg

## c1ccc(COc2ccc3c(c2)CCc2nncn2-3)cc1
Mus musculus [1]
  Ratio TD50/ED50: 3.5

## CCCCCOc1cc2nncn2c2ccccc12
Mus musculus [1]
  Ratio TD50/ED50: 2.6
Mus musculus [2]
  ED50: 24.5 mg/kg
[3]
  TD50 at 0.5 h: 63.4 mg/kg

## CCOc1cc2nncn2c2ccccc12
Mus musculus [1]
  Ratio TD50/ED50: 1.4
Mus musculus [2]
  ED50: 91.3 mg/kg
[3]
  TD50 at 0.5 h: 131 mg/kg

## CCCCCCCOc1cc2nncn2c2ccccc12
Mus musculus [1]
  Ratio TD50/ED50: 1.6
Mus musculus [2]
  ED50: 68.2 mg/kg
[3]
  TD50 at 0.5 h: 110 mg/kg

## Fc1ccc(COc2ccc3c(c2)CCc2nncn2-3)cc1
Mus musculus [2]
  ED50: 11.1 mg/kg

## Clc1ccc(COc2cc3nncn3c3ccccc23)cc1
Mus musculus [2]
  ED50: > 100 mg/kg

## Fc1ccccc1COc1cc2nncn2c2ccccc12
Mus musculus [1]
  Ratio TD50/ED50: 9
Mus musculus [2]
  ED50: 25.4 mg/kg
[3]
  TD50 at 0.5 h: 228 mg/kg

## Brc1ccccc1COc1cc2nncn2c2ccccc12
Mus musculus [2]
  ED50: > 100 mg/kg

## Cc1ccc(COc2cc3nncn3c3ccccc23)cc1
Mus musculus [2]
  ED50: > 100 mg/kg

## Clc1ccccc1COc1cc2nncn2c2ccccc12
Mus musculus [2]
  ED50: > 100 mg/kg

## c1ccc(COc2cc3nncn3c3ccccc23)cc1
Mus musculus [1]
  Ratio TD50/ED50: 12
Mus musculus [4]
  ED50: 27.4 mg/kg
Mus musculus [5]
  ED50: 19 mg/kg
Mus musculus [6]
  ED50: 9.5 mg/kg
Mus musculus [7]
  Activity: Not Active
Mus musculus [8]
  ED50: 38 mg/kg
Mus musculus [2]
  ED50: 22.8 mg/kg
[3]
  TD50 at 0.5 h: 274 mg/kg

## COc1cc2nncn2c2ccccc12
Mus musculus [1]
  Ratio TD50/ED50: 1.1
Mus musculus [2]
  ED50: 93 mg/kg
[3]
  TD50 at 0.5 h: 102 mg/kg

## Brc1ccc(COc2cc3nncn3c3ccccc23)cc1
Mus musculus [2]
  ED50: > 100 mg/kg

## NC(=O)N1c2ccccc2C=Cc2ccccc21 [CARBAMAZEPINE]
Mus musculus [1]
  Ratio TD50/ED50: 6.4
Mus musculus [4]
  ED50: 11.4 mg/kg
Mus musculus [5]
  ED50: 19.7 mg/kg
Mus musculus [6]
  ED50: 13.7 mg/kg
Mus musculus [7]
  Activity: Not Active
Mus musculus [8]
  ED50: 22.8 mg/kg
Mus musculus [2]
  ED50: 11.8 mg/kg
[3]
  TD50 at 0.5 h: 76.1 mg/kg

## CCCCCCOc1cc2nncn2c2ccccc12
Mus musculus [1]
  Ratio TD50/ED50: 5.8
Mus musculus [2]
  ED50: 19 mg/kg
[3]
  TD50 at 0.5 h: 110 mg/kg

## Clc1cccc(Cl)c1COc1cc2nncn2c2ccccc12
Mus musculus [2]
  ED50: > 100 mg/kg

## Fc1ccc(COc2cc3nncn3c3ccccc23)cc1
Mus musculus [2]
  ED50: > 100 mg/kg
